Experimental data pooled from the literature.
Observed: enzyme activity
Mode: inhibitor
ABL1: Tyrosine-protein kinase ABL1 (ABL1, Homo sapiens, UniProt P00519)
ABL1 T315I: Tyrosine-protein kinase ABL1 (ABL1, Homo sapiens, UniProt P00519, T315I)

| SMILES | target | technique | tested at | inhibition |
| --- | --- | --- | --- | --- |
| CC/C(=N\NC(=O)NCc1cccc(O)c1)c1ccc(O)c(C)c1O | ABL1 |  | 0.1 µM | -0.9% |
| CNCc1ccc(-c2cc(-c3nc(-c4ccc(S(=O)(=O)C(C)C)cc4)cnc3N)on2)cc1 | ABL1 |  | 0.4 µM | 11% |
| CN(C)C1CCN(CC#Cc2nn(C3CCCC3)c3nc(NCc4ccccc4)ncc23)C1 (stereo not shown) | ABL1 | FRET | 1 µM | 6% |
| COc1cc2ncnc(Nc3ccc(Oc4ccccc4)cc3C)c2cc1OC | Tyrosine-protein kinase ABL1 (ABL1, Homo sapiens, UniProt P00519, Y253F) |  | 1 µM | 12% |
| CCOc1cc(-c2nncn2C)ccc1Nc1ncc2cc(C)nc(NCC(C)(C)C)c2n1 | ABL1 | FRET | 1 µM | < 15% |
| CS(=O)(=O)Nc1cccc(-c2csc(NC(=O)CSc3nc4nccnc4c(=O)n3CCc3ccccc3)n2)c1 | ABL1 T315I |  | 10 µM | -2% |
| COc1cc2nccc(Oc3ccc(NC(=O)c4c5n(n(-c6ccc(F)cc6)c4=O)CCCC5)cc3)c2cc1OC | ABL1 |  | 0.1 µM | 26% |
| CNc1cccc2cc(C(=O)Nc3ccc(C(=O)O)cc3)c(=O)[nH]c12 | Tyrosine-protein kinase ABL1 (ABL1, Homo sapiens, UniProt P00519, Q252H) |  | 10 µM | 0.4% |
| COc1cc2ncnc(Nc3ccc(Oc4ccccc4)c(C)c3C)c2cc1OC | ABL1 |  | 1 µM | -4% |
| O=C(CSc1nc2nccnc2c(=O)n1CCc1ccccc1)Nc1nccs1 | Tyrosine-protein kinase ABL1 (ABL1, Homo sapiens, UniProt P00519, E255K) |  | 10 µM | -1% |
| COc1cc(-c2cc(-c3ccc(N4CCNCC4)cc3)cnc2N)cc(OC)c1OC | Tyrosine-protein kinase ABL1 (ABL1, Homo sapiens, UniProt P00519, H396P) |  | 0.1 µM | 87% |
| CNC(=O)c1cc2c(Oc3ccc(NC(=O)C4(C(=O)Nc5ccc(F)cc5)CC4)cc3)ccnc2cc1OC | ABL1 T315I | radiometric | 1 µM | 75% |
| C=CC(=O)Nc1cc(Nc2nccc(Nc3cc(Cl)c(F)cc3C(C)(C)O)n2)c(OC)cc1N1CC[C@@H](N(C)C)C1 | ABL1 T315I |  | 1 µM | 18% |
